Measurements from ChEMBL document CHEMBL1811814, “Synthesis and evaluation of indole, pyrazole, chromone and pyrimidine based conjugates for tumor growth inhibitory activities--development of highly efficacious cytotoxic agents” (Eur J Med Chem, 2010).

What was measured:
Format in all cases: functional
HCT-116 = experiment: Growth inhibition of human HCT116 cells
HT-29 = experiment: Growth inhibition of human HT-29 cells
SF-268 = experiment: Growth inhibition of human SF268 cells
U-251 [1] = experiment: Growth inhibition of human U251 cells
Malme-3M = experiment: Growth inhibition of human MALME-3M cells
M14 = experiment: Growth inhibition of human M14 cells
MDA-MB-435 = experiment: Growth inhibition of human MDA-MB-435 cells
SK-MEL-2 = experiment: Growth inhibition of human SK-MEL-2 cells
UACC-62 = experiment: Growth inhibition of human UACC62 cells
OVCAR-5 [2] = experiment: Growth inhibition of human OVCAR5 cells
SK-OV-3 = experiment: Growth inhibition of human SKOV3 cells
786-0 = experiment: Growth inhibition of human 786-0 cells
A498 [3] = experiment: Growth inhibition of human A498 cells
ACHN [4] = experiment: Growth inhibition of human ACHN cells
UO-31 = experiment: Growth inhibition of human UO31 cells
PC-3 [5] = experiment: Growth inhibition of human PC3 cells
DU-145 = experiment: Growth inhibition of human DU145 cells
BT-549 [6] = experiment: Growth inhibition of human BT549 cells
T47D = experiment: Growth inhibition of human T47D cells
CCRF-CEM [7] = experiment: Growth inhibition of human CCRF-CEM cells assessed tumor cell growth at 10^-5 M; set-up: scale not given: the % may be the effect or the level left
Summary of the method: (§1)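 NCI 60-human-tumor-cell-line panel screen. Each compound was tested at a single concentration of 10^-5 M, and percent growth of tumor cells was recorded for each cell line. Growth inhibition was expressed from these percent-growth values.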

HL-60(TB) [8] = experiment: Growth inhibition of human HL-60(TB) cells assessed tumor cell growth at 10^-5 M; set-up: scale not given: the % may be the effect or the level left
Summary of the method: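 HL-60(TB), part of the 60-line panel, tested at a single concentration of 10^-5 M. The read-out is percent tumor cell growth relative to untreated growth.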

[9] = Growth inhibition of human […] cells assessed tumor cell growth at 10^-5 M; set-up: scale not given: the % may be the effect or the level left; summary of the method: as §1
HOP-62 = experiment: Growth inhibition of human HOP62 cells assessed tumor cell growth at 10^-5 M; set-up: scale not given: the % may be the effect or the level left; summary of the method: as §1
HOP-92 = experiment: Growth inhibition of human HOP92 cells assessed tumor cell growth at 10^-5 M; set-up: scale not given: the % may be the effect or the level left; summary of the method: as §1
NCI-H226 [10] = experiment: Growth inhibition of human NCI-H226 cells assessed tumor cell growth at 10^-5 M; set-up: scale not given: the % may be the effect or the level left; summary of the method: as §1
NCI-H322M = experiment: Growth inhibition of human NCI-H322M cells assessed tumor cell growth at 10^-5 M; set-up: scale not given: the % may be the effect or the level left; summary of the method: as §1
COLO 205 = experiment: Growth inhibition of human COLO205 cells assessed tumor cell growth at 10^-5 M; set-up: scale not given: the % may be the effect or the level left; summary of the method: as §1
HCT-15 = experiment: Growth inhibition of human HCT15 cells assessed tumor cell growth at 10^-5 M; set-up: scale not given: the % may be the effect or the level left; summary of the method: as §1
SF-539 = experiment: Growth inhibition of human SF539 cells assessed tumor cell growth at 10^-5 M; set-up: scale not given: the % may be the effect or the level left; summary of the method: as §1
SNB-75 = experiment: Growth inhibition of human SNB75 cells assessed tumor cell growth at 10^-5 M; set-up: scale not given: the % may be the effect or the level left
Summary of the method: (§2)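 Single-dose screen at 10^-5 M across the 60 human tumor cell line panel, run to NCI standards. The value is the percent growth of each cell line in the presence of compound. Compounds active at this dose moved on to five-concentration testing (10^-4 to 10^-8 M).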

U-251 [11] = experiment: Growth inhibition of human U251 cells assessed tumor cell growth at 10^-5 M; set-up: scale not given: the % may be the effect or the level left; summary of the method: as §2
SK-MEL-5 = experiment: Growth inhibition of human SK-MEL-5 cells assessed tumor cell growth at 10^-5 M; set-up: scale not given: the % may be the effect or the level left; summary of the method: as §1
UACC-257 = experiment: Growth inhibition of human UACC257 cells assessed tumor cell growth at 10^-5 M; set-up: scale not given: the % may be the effect or the level left; summary of the method: as §2
OVCAR-3 = experiment: Growth inhibition of human OVCAR3 cells assessed tumor cell growth at 10^-5 M; set-up: scale not given: the % may be the effect or the level left; summary of the method: as §1
OVCAR-4 = experiment: Growth inhibition of human OVCAR4 cells assessed tumor cell growth at 10^-5 M; set-up: scale not given: the % may be the effect or the level left; summary of the method: as §1
OVCAR-5 [12] = experiment: Growth inhibition of human OVCAR5 cells assessed tumor cell growth at 10^-5 M; set-up: scale not given: the % may be the effect or the level left; summary of the method: as §1
OVCAR-8 = experiment: Growth inhibition of human OVCAR8 cells assessed tumor cell growth at 10^-5 M; set-up: scale not given: the % may be the effect or the level left; summary of the method: as §1
A498 [13] = experiment: Growth inhibition of human A498 cells assessed tumor cell growth at 10^-5 M; set-up: scale not given: the % may be the effect or the level left; summary of the method: as §1
ACHN [14] = experiment: Growth inhibition of human ACHN cells assessed tumor cell growth at 10^-5 M; set-up: scale not given: the % may be the effect or the level left; summary of the method: as §1
PC-3 [15] = experiment: Growth inhibition of human PC3 cells assessed tumor cell growth at 10^-5 M; set-up: scale not given: the % may be the effect or the level left; summary of the method: as §1
MCF7 = experiment: Growth inhibition of human MCF7 cells assessed tumor cell growth at 10^-5 M; set-up: scale not given: the % may be the effect or the level left; summary of the method: as §1
[16] = Growth inhibition of human Hs 578T cells assessed tumor cell growth at 10^-5 M; set-up: scale not given: the % may be the effect or the level left; summary of the method: as §1
BT-549 [17] = experiment: Growth inhibition of human BT549 cells assessed tumor cell growth at 10^-5 M; set-up: scale not given: the % may be the effect or the level left; summary of the method: as §1
MDA-MB-468 = experiment: Growth inhibition of human MDA-MB-468 cells assessed tumor cell growth at 10^-5 M; set-up: scale not given: the % may be the effect or the level left; summary of the method: as §1
CCRF-CEM [18] = experiment: Growth inhibition of human CCRF-CEM cells
HL-60(TB) [19] = experiment: Growth inhibition of human HL-60(TB) cells
K562 = experiment: Growth inhibition of human K562 cells
MOLT-4 = experiment: Growth inhibition of human MOLT4 cells
SR = experiment: Growth inhibition of human SR cells
A549 = experiment: Growth inhibition of human A549 cells
NCI-H226 [20] = experiment: Growth inhibition of human NCI-H226 cells
NCI-H23 = experiment: Growth inhibition of human NCI-H23 cells
[21] = read-out: LC50 (the source's name)

O=C1/C(=C\c2coc3ccccc3c2=O)c2ccccc2N1c1c(Cl)cccc1Cl gave a GI50 (HCT-116) of 1.9 µM, a CC50 (HCT-116; [21]) greater than 100 µM and a GI50 (HT-29) of 3 µM. It also gave a CC50 (HT-29; [21]) greater than 100 µM, a GI50 (SF-268) of 3.3 µM and a CC50 (SF-268; [21]) greater than 100 µM. It also gave a GI50 (U-251 [1]) of 1.4 µM, a CC50 (U-251 [1]; [21]) greater than 100 µM and a GI50 (Malme-3M) of 2.4 µM. It also gave a CC50 (Malme-3M; [21]) greater than 100 µM, a GI50 (M14) of 5.2 µM and a CC50 (M14; [21]) greater than 100 µM. The GI50 (MDA-MB-435) was 2.6 µM, the CC50 (MDA-MB-435; [21]) was greater than 100 µM and the GI50 (SK-MEL-2) was 2.7 µM. For the same compound, the CC50 (SK-MEL-2; [21]) was 61.6 µM, the GI50 (UACC-62) was 2.1 µM and the CC50 (UACC-62; [21]) was greater than 100 µM. The GI50 (OVCAR-5 [2]) was 20.8 µM, the CC50 (OVCAR-5 [2]; [21]) was greater than 100 µM and the GI50 (SK-OV-3) was 35.4 µM. The CC50 (SK-OV-3; [21]) was greater than 100 µM, the GI50 (786-0) was 3 µM and the CC50 (786-0; [21]) was greater than 100 µM. The GI50 (A498 [3]) was 4.3 µM, the CC50 (A498 [3]; [21]) was greater than 100 µM and the GI50 (ACHN [4]) was 4.1 µM. For the same compound, the CC50 (ACHN [4]; [21]) was greater than 100 µM, the GI50 (UO-31) was 1.8 µM and the CC50 (UO-31; [21]) was greater than 100 µM. For the same compound, the GI50 (PC-3 [5]) was 1.3 µM, the CC50 (PC-3 [5]; [21]) was greater than 100 µM and the GI50 (DU-145) was 4.6 µM. For the same compound, the CC50 (DU-145; [21]) was greater than 100 µM, the GI50 (BT-549 [6]) was 2.8 µM and the CC50 (BT-549 [6]; [21]) was greater than 100 µM. For the same compound, the GI50 (T47D) was 3 µM, the CC50 (T47D; [21]) was greater than 100 µM and the Activity (CCRF-CEM [7]) was 21.08%. It also gave an Activity (HL-60(TB) [8]) of 33.76%, an Activity [9] of 10.21% and an Activity (HOP-62) of 68.24%. It also gave an Activity (HOP-92) of 32.08%, an Activity (NCI-H226 [10]) of 90.68% and an Activity (NCI-H322M) of 73.67%. It also gave an Activity (COLO 205) of 55.33%, an Activity (HCT-15) of 24.69% and an Activity (SF-539) of 49.4%. For the same compound, the Activity (SNB-75) was 62.74%, the Activity (U-251 [11]) was 36.04% and the Activity (SK-MEL-5) was 20.33%. For the same compound, the Activity (UACC-257) was 61.22%, the Activity (OVCAR-3) was 16.79% and the Activity (OVCAR-4) was 49.54%. The Activity (OVCAR-5 [12]) was 101.76%, the Activity (OVCAR-8) was 31.58% and the Activity (A498 [13]) was 12.65%. It also gave an Activity (ACHN [14]) of 54.64%, an Activity (PC-3 [15]) of 31.81% and an Activity (MCF7) of 31.61%. The Activity [16] was 27.37%, the Activity (BT-549 [17]) was 41.11% and the Activity (MDA-MB-468) was 44.85%. For the same compound, the GI50 (CCRF-CEM [18]) was 2 µM, the CC50 (CCRF-CEM [18]; [21]) was greater than 100 µM and the GI50 (HL-60(TB) [19]) was 2 µM. The CC50 (HL-60(TB) [19]; [21]) was greater than 100 µM, the GI50 (K562) was 2 µM and the CC50 (K562; [21]) was greater than 100 µM. The GI50 (MOLT-4) was 2.9 µM, the GI50 (SR) was 1.4 µM and the CC50 (SR; [21]) was greater than 100 µM. For the same compound, the GI50 (A549) was 4.2 µM, the CC50 (A549; [21]) was greater than 100 µM and the GI50 (NCI-H226 [20]) was 20.8 µM. The CC50 (NCI-H226 [20]; [21]) was greater than 100 µM and the GI50 (NCI-H23) was 4.4 µM.
